Bioassay records (PubChem)
WT yeast gro inh = growth inhibition of WT yeast, mitochondrial fusion screen; mitochondrial fusion phenotypic screen, WT strain; inhibition, % at 10 µM; 2.1% of 190,000 active; AID 1362; in the data active = inhibition above about 58%; tested in S. cerevisiae
PMI activator = activators of human phosphomannose isomerase; P34949; activation factor at 20 µM; 0.005% of 190,000 active; AID 1214; purified human PMI, coupled resazurin fluorescence, 20 min; active compounds read high; 1 = vehicle control, 0 substrate-free wells;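 active = activation factor of 2 or more at 20 µM, relative to plate controls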
Target sequence (P34949 whole entry, looked up): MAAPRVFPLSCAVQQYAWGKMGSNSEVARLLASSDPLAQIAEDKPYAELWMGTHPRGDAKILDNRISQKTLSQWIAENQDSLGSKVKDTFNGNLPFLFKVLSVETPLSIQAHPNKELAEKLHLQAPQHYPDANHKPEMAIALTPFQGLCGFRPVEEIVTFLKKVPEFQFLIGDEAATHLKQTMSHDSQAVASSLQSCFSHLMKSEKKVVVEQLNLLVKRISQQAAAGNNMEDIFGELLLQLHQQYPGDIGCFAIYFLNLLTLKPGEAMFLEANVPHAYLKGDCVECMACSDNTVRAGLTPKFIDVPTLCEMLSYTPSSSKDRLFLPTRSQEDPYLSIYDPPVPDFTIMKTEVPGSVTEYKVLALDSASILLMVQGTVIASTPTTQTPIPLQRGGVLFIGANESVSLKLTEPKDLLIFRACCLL
L major viab = reduces viability of Leishmania major promastigotes | resazurin fluorescence viability | inhibition, % at 10 µM | 9% of 200,000 active | AID 1063; in the data active = inhibition above about 50%;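 also: promastigotes grown with compound for 44 hours at 28 °C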
PMI act satM6P = increases human PMI activity with near-saturating mannose 6-phosphate; AID 1216; P34949; activation factor at 20 µM; 0.34% of 190,000 active; coupled PMI enzyme assay, resazurin fluorescence, 20 min; active compounds read high; 1 = untreated enzyme, 0 = substrate-free blank;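 active = activation factor of 2 or more at 20 µM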
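test system = human PMI in coupled enzyme assay | medium = HEPES-buffered pH 7.4 with magnesium and detergent | also added = 1.0 mM mannose-6-phosphate substrate with 0.22 mM NADP+ | compound = 20 µM single dose | times = 20 min incubation at room temperature | measured by = resorufin fluorescence (Ex 544/Em 590 nm) from resazurin via diaphorase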
Diaphorase act = activates diaphorase or chemically reduces, flagging diaphorase assay artifacts; Diaphorase/resazurin coupled assay, resorufin fluorescence, 16 min; active compounds read high; 1 = vehicle wells, 0 = NADH-free wells; activation factor at 20 µM; 0.005% of 190,000 active; AID 1229;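 active = diaphorase activity raised at least twofold by the compound at 20 µM; inactive = activation factor below 2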
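Material: purified diaphorase enzyme from Clostridium kluyveri / Medium: HEPES pH 7.4 buffer with MgCl2 and Tween 20 / Schedule: enzyme reaction of 16 min at room temperature / Measured by: resorufin fluorescence, excitation 544 nm, emission 590 nm / Evaluation: rise in resorufin formation, marking diaphorase activation or chemical reduction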
* marks the source's active call; other numbers are inactive results. Shown are actives, neighbours in structure and some others; about 10% of the full set was active somewhere.

`CCOC(=O)c1c(-n2c(C)cc(C=O)c2C)sc2c1CCCC2` gave WT yeast gro inh -13, PMI activator 0.9, L major viab 96*, PMI act satM6P 0.9 and Diaphorase act 0.7.
`O=C(CSc1ccc2ccccc2c1)Nc1ccncc1` gave WT yeast gro inh -1, PMI activator 1, L major viab 12, PMI act satM6P 1 and Diaphorase act 0.9.
Screening O=C(Nc1cccc(S(=O)(=O)N2CCCC2)c1)c1ccc2c(=O)n3c(nc2c1)CCCCC3 returned WT yeast gro inh 8, PMI activator 0.9, L major viab 82*, PMI act satM6P 0.9 and Diaphorase act 0.9.
Screening COC(=O)c1ccc(-c2ccc(/C=N/NC(=O)CC3(C)OCCCO3)o2)cc1 returned WT yeast gro inh -1 and L major viab 40.
For CCN(CC)S(=O)(=O)c1cccc(NC(=O)c2ccc(SC)cc2OC)c1 the results were WT yeast gro inh 6, PMI activator 0.9, L major viab 62*, PMI act satM6P 0.9 and Diaphorase act 0.9.
O=C(Nc1ccc(F)cc1)c1sccc1SCc1cccc(C(F)(F)F)c1 was read as WT yeast gro inh 8, PMI activator 0.9, L major viab 18, PMI act satM6P 0.9 and Diaphorase act 0.8.
CCc1ccc(-c2nc(CN3CCCC(C(=O)NCCc4ccc(OC)c(OC)c4)C3)c(C)o2)cc1 (centres undefined) was read as WT yeast gro inh 6, PMI activator 1, L major viab 83*, PMI act satM6P 0.9 and Diaphorase act 1.
O=C(CN1CCN(Cc2ccccc2)CC1)Nc1cccc(C(F)(F)F)c1 was read as WT yeast gro inh 12, PMI activator 1, L major viab 65*, PMI act satM6P 1.1 and Diaphorase act 0.9.
CCOC(=O)c1sc(NC(=S)NC(=O)c2ccccc2)c(C(=O)OCC)c1C was read as WT yeast gro inh 4, PMI activator 0.9, L major viab 30, PMI act satM6P 1 and Diaphorase act 1.
For O=C(CSc1nnnn1-c1ccccc1)NCc1cccs1 the results were WT yeast gro inh 74*, PMI activator 1.1, L major viab -8, PMI act satM6P 1.1 and Diaphorase act 0.9.
Cc1cc2ccccn2c1C(=O)c1cccc([N+](=O)[O-])c1 was read as WT yeast gro inh -5, PMI activator 0.9, L major viab -8, PMI act satM6P 1 and Diaphorase act 0.9.
Screening COc1cccc(C2NC(=O)c3ccccc3O2)c1OCc1ccccc1F (centres undefined) returned WT yeast gro inh -6, PMI activator 0.9, L major viab 84*, PMI act satM6P 0.8 and Diaphorase act 0.8.
O=C(N/N=C\c1ccc([N+](=O)[O-])s1)c1cncc(Br)c1 was read as WT yeast gro inh 42, PMI activator 1.2, L major viab 100*, PMI act satM6P 1.2 and Diaphorase act 0.8.
Screening O=C(Nc1ccc(NC(=O)c2sc3ccccc3c2Cl)cc1)c1ccco1 returned WT yeast gro inh -29, PMI activator 0.8, L major viab -6, PMI act satM6P 1 and Diaphorase act 1.
O=C1C(N2CCOCC2)=C(n2nnc3ccccc32)C(=O)c2ccccc21 was read as WT yeast gro inh 26, PMI activator 1.2, L major viab 100*, PMI act satM6P 1.4 and Diaphorase act 0.7.
Screening COc1ccc(NC(=O)CN(C2CCCCC2)S(C)(=O)=O)cc1Cl returned WT yeast gro inh 12, PMI activator 1, L major viab 3, PMI act satM6P 1 and Diaphorase act 0.9.
O=C(CN1CCCC1)Nc1c2c(nc3ccccc13)N(Cc1ccccc1)CC2 was read as WT yeast gro inh -11, PMI activator 1, L major viab 51*, PMI act satM6P 1.2 and Diaphorase act 1.
`O=C(CN1CCN(Cc2ccccc2)CC1)Nc1ccc(Cl)cn1` gave WT yeast gro inh 31, PMI activator 1, L major viab 53*, PMI act satM6P 1.1 and Diaphorase act 0.9.
Screening Cc1ccc(NC(=O)COc2ccccc2C=O)cc1Cl returned WT yeast gro inh 4, PMI activator 0.8, L major viab 32, PMI act satM6P 0.9 and Diaphorase act 0.9.
For Cc1ccc(C(C)(C)C)c(OCCOCCN2CCCC2)c1 the results were WT yeast gro inh 9, PMI activator 1, L major viab 96*, PMI act satM6P 1 and Diaphorase act 0.8.
Cc1cc2c(cc(C(=O)NCc3cccnc3)n2Cc2ccc(Cl)cc2)o1 was read as WT yeast gro inh -3, PMI activator 0.9, L major viab 34, PMI act satM6P 1 and Diaphorase act 0.8.
COc1ccc(Cn2cccc(NC(=O)Nc3cccc(C#N)c3)c2=O)cc1 was read as WT yeast gro inh -12, PMI activator 0.8, L major viab -2, PMI act satM6P 0.7 and Diaphorase act 0.7.
Cc1ccc(N(CCC(=O)O)S(=O)(=O)c2ccccc2)cc1 was read as WT yeast gro inh 25, PMI activator 0.9, L major viab -6, PMI act satM6P 0.9 and Diaphorase act 0.9.
Screening CCNc1nc(OC)nc(N2CCC(Cc3ccccc3)CC2)n1 returned WT yeast gro inh 21, PMI activator 1, L major viab 45, PMI act satM6P 1.1 and Diaphorase act 1.
For O=C(NCc1ccco1)N1c2ccccc2Sc2ccccc21 the results were WT yeast gro inh 7, PMI activator 1, L major viab 62*, PMI act satM6P 1 and Diaphorase act 0.9.
CS(=O)(=O)N(CC(=O)NCc1ccc2c(c1)OCO2)c1ccc(Cl)cc1 was read as WT yeast gro inh 80*, PMI activator 1, L major viab -1, PMI act satM6P 1 and Diaphorase act 0.9.
Screening COc1cccc(/C=N/Nc2nc3ccccc3n3cnnc23)c1O returned WT yeast gro inh 5, PMI activator 0.9, L major viab 76*, PMI act satM6P 1.2 and Diaphorase act 0.3.
Screening C#CCSc1nnc(-c2sc(-c3ccccc3)nc2C)n1C returned WT yeast gro inh -5, PMI activator 1, L major viab 37, PMI act satM6P 1.1 and Diaphorase act 0.9.
`C/C(=N\NC(=O)C(C)n1nc(C)c([N+](=O)[O-])c1C)c1ccccc1O` (centres undefined) gave WT yeast gro inh -2, PMI activator 1, L major viab 21, PMI act satM6P 1 and Diaphorase act 0.9.
For COc1ccc2oc(C(=O)OCc3c(C)noc3C)c(C)c2c1 the results were WT yeast gro inh 5, PMI activator 0.9, L major viab -7, PMI act satM6P 0.9 and Diaphorase act 0.8.
